Results from PMC5920785 (Bioorganic & medicinal chemistry, 2017).

Columns and labels:
[1] = test system: MYCN2 neuroblastoma cells; experiment: Cell viability assay; assay type: cell-based, human; details: MTS; for effect on viability of MYCN2 cells: highest concentration tested (1 μM), 24 h exposure
Procedure, shortened: (§1)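 Cells plated overnight in RPMI with 10% heat-inactivated FBS, penicillin (100 U/ml) and streptomycin (100 μg/ml), at 37 °C in humidified 5% CO2. […] MTS read-out by absorbance at 490 nm. Two experiments, each in triplicate wells (n=6); viability averaged relative to untreated cells.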

[2] = test system: SK-N-SH neuroblastoma cells; experiment: Cell viability assay; assay type: cell-based, human; details: MTS; for effect on viability of SK-N-SH cells: highest concentration tested (1 μM), 24 h exposure
Procedure, shortened: as §1

[3] = biological target: 20S constitutive proteasome CT-L (β5) (Homo sapiens, UniProt P20618+P28074); experiment: In vitro proteasome activity assay, constitutive proteasome CT-L activity; assay type: biochemical
[4] = biological target: 20S constitutive proteasome C-L (β1) (Homo sapiens, UniProt P28072+Q99436); experiment: In vitro proteasome activity assay, constitutive proteasome C-L activity; assay type: biochemical
[5] = biological target: 20S constitutive proteasome T-L (β2) (Homo sapiens, UniProt P49720+Q99436); experiment: In vitro proteasome activity assay, constitutive proteasome T-L activity; assay type: biochemical
[6] = biological target: immunoproteasome CT-L (β5) (Homo sapiens, UniProt P20618+P28062); experiment: In vitro proteasome activity assay, immunoproteasome CT-L activity; assay type: biochemical; details: for effect on CT-L activity of the immunoproteasome: at ≤10 μM; for change of CT-L activity of the immunoproteasome on inhibition of T-L activity: Fig. S1
[7] = biological target: immunoproteasome C-L (β1) (Homo sapiens, UniProt P28065); experiment: In vitro proteasome activity assay, immunoproteasome C-L activity; assay type: biochemical; details: for effect on C-L activity of the immunoproteasome: at ≤10 μM
[8] = biological target: immunoproteasome T-L (β2) (Homo sapiens, UniProt P40306+P49720); experiment: In vitro proteasome activity assay, immunoproteasome T-L activity; assay type: biochemical
[9] = test system: SK-N-Be(2)c neuroblastoma cells; experiment: Cell viability assay; assay type: cell-based, human; details: highest concentration tested (1 μM), 24 h exposure, MTS
Procedure, shortened: as §1

Ki [3] | Ki [4] | Ki [5] | Ki [6] | effect on CT-L activity of the immunoproteasome [6] | Ki [7] | effect on C-L activity of the immunoproteasome [7] | Ki [8] | change of CT-L activity of the immunoproteasome on inhibition of T-L activity [6] | SMILES | cytotoxic effect in MYCN2 cells ([1]; at 0.1–1 μM, 24 h) | cytotoxic effect in SK-N-SH cells ([2]; at 0.1–1 μM, 24 h) | effect on viability of MYCN2 cells [1] | effect on viability of SK-N-Be(2)c cells [9] | effect on viability of SK-N-SH cells [2]
 |  |  |  |  |  |  |  |  | CC(C)C[C@H](NC(=O)[C@H](Cc1ccccc1)NC(=O)c1cnccn1)B(O)O [BTZ, bortezomib, reference compound] | strong cytotoxic effects | strong cytotoxic effects |  |  | 
280 nM | > 10000 nM | 1760 nM | > 10000 nM | no effect | > 10000 nM | no effect | 1390 nM |  | CCCCCCCCCCCCNC(=O)N[C@H](C(=O)N[C@H]1CSCCNC(=O)/C=C/[C@H](C)NC1=O)C(C)C [Compound 1, (S)-2-(3-Dodecylureido)-3-methyl-N-((8S,11R,E)-8-methyl-5,10-dioxo-1-thia-4,9-diazacyclododec-6-en-11-yl)butanamide] |  |  |  |  | 
910 nM | > 10000 nM | 1070 nM | > 10000 nM | no effect | > 10000 nM | no effect | 740 nM | stimulate the CT-L activity | CC(C)Cc1ccc([C@H](C)C(=O)N[C@H](C(=O)N[C@H]2CSCCNC(=O)/C=C/[C@H](C)NC2=O)C(C)C)cc1 [Compound 5, (S)-2-((S)-2-(4-Isobutylphenyl)propanamido)-3-methyl-N-((8S,11R,E)-8-methyl-5,10-dioxo-1-thia-4,9-diazacyclododec-6-en-11-yl)butanamide] |  |  | minimal effects | minimal effects | minimal effects
1220 nM | > 10000 nM | 920 nM | > 10000 nM | no effect | > 10000 nM | no effect | 750 nM | stimulate the CT-L activity | CC(C)[C@H](NC(=O)c1cnccn1)C(=O)N[C@H]1CSCCNC(=O)/C=C/[C@H](C)NC1=O [Compound 6, N-((S)-3-Methyl-1-(((8S,11R,E)-8-methyl-5,10-dioxo-1-thia-4,9-diazacyclododec-6-en-11-yl)amino)-1-oxobutan-2-yl)pyrazine-2-carboxamide] |  |  | minimal effects | minimal effects | minimal effects
